Values after ≈ are worked out from the molar mass of the structure shown.

Holding throughout (assay type): functional
Test [1] has as its system Candida albicans. Description: Minimum effective concentration for inhibition of pseudomycelium formation in Candida albicans. Conditions: for minimal effective concentration: Candida albicans, read-out: MEC. The procedure, abridged: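 C. albicans KE-2 (clinical isolate) at a final 1 × 10^6 yeast cells/mL in EMEM with 20% calf serum; compounds diluted by the same microtiter system as for MICs. After incubation, wells were Giemsa-stained (5% in phosphate buffer) and read by microscope. MEC is the lowest concentration preventing typical pseudomycelium formation.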

In the next test the test system is Trichophyton benhamiae. The test is described as follows: In vitro antifungal activity against Trichophyton asteroides. The essentials:
(§1)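 Broth microdilution MIC in Sabouraud's glucose broth; final inocula 1 × 10^5 cells/mL (yeast) or 1 × 10^5 conidia/mL (mold and dermatophyte).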

A further test has as its system Aspergillus fumigatus. Description: In vitro antifungal activity against Aspergillus fumigatus. To be noted: Aspergillus fumigatus; read-out: MIC. The procedure, abridged:
as §1

In test [2] the test system is Candida albicans. Description: In vitro antifungal activity against Candida albicans. Conditions: Candida albicans; read-out: MIC. The essentials: as §1
The mark [3] stands for this setting: Trichophyton benhamiae, read-out: MIC.

By MIC is commonly meant the lowest concentration found to suppress growth. For the molecule `Fc1ccc([C@H]2OC(=S)O[C@]2(Cn2cncn2)c2ccc(Cl)cc2Cl)cc1`, the minimal effective concentration in the test on Candida albicans [1] stood at 10 µg/mL. Also, the MIC in the test on Trichophyton benhamiae (setting [3]) was 3.1 µg/mL (≈ 7.31 µM); in the test on Aspergillus fumigatus, more than 100 µg/mL; in the test on Candida albicans [2], 100 µg/mL (≈ 236 µM).

Turning to `OC(c1ccccc1Cl)C(O)(Cn1cncn1)c1ccccc1` (configuration not stated), the minimal effective concentration in the test with Candida albicans [1] was more than 20 µg/mL. The MIC in the test on Trichophyton benhamiae (setting [3]) is 0.8 µg/mL (≈ 2.43 µM); in the test with Aspergillus fumigatus, more than 100 µg/mL; in the test with Candida albicans [2], more than 100 µg/mL.

Consider `CCC[C@H]1OC(=O)O[C@]1(Cn1cncn1)c1ccc(Cl)cc1`, for which the minimal effective concentration with Candida albicans [1] is 0.31 µg/mL. Also, the results for the MIC in the test with Trichophyton benhamiae (setting [3]), in the test on Aspergillus fumigatus and in the test on Candida albicans [2] were 1.6 µg/mL (≈ 4.97 µM), more than 100 µg/mL and more than 100 µg/mL, respectively.

Consider `OC(c1ccccc1)C(O)(Cn1cncn1)c1ccccc1` (configuration not stated), for which the minimal effective concentration with Candida albicans [1] is more than 20 µg/mL. Further, the MIC in the test with Trichophyton benhamiae (setting [3]) was 25 µg/mL (≈ 84.6 µM); in the test on Aspergillus fumigatus it was more than 100 µg/mL; in the test on Candida albicans [2] it was more than 100 µg/mL.

Regarding `O=C(c1ccc(F)cc1)C(O)(Cn1ccnc1)c1ccc(Cl)cc1Cl` (configuration not stated), the minimal effective concentration in the test on Candida albicans [1] turned out to be 1.25 µg/mL. Also, the minimum inhibitory concentration (MIC) is 0.1 µg/mL (≈ 0.264 µM) with Trichophyton benhamiae (setting [3]), more than 100 µg/mL with Aspergillus fumigatus and more than 100 µg/mL in the test with Candida albicans [2].

In turn, `O=C1O[C@H](c2ccc(Cl)cc2)[C@](Cn2cncn2)(c2ccc(Cl)cc2Cl)O1` displayed an MEC with Candida albicans [1] of 0.08 µg/mL. The minimum inhibitory concentration (MIC) with Trichophyton benhamiae turned out to be 0.1 µg/mL (≈ 0.235 µM).

As for `O=C1O[C@H](c2ccc(Cl)cc2Cl)[C@@](Cn2cncn2)(c2ccccc2)O1`, the minimal effective concentration with Candida albicans [1] stood at 1.25 µg/mL. The MIC is 0.4 µg/mL (≈ 1.03 µM) with Trichophyton benhamiae (setting [3]), more than 100 µg/mL in the test on Aspergillus fumigatus and more than 100 µg/mL with Candida albicans [2].

As to `OC(Cc1ccc(Cl)cc1)(c1ccc(F)cc1)C(O)(Cn1cncn1)c1ccc(Cl)cc1` (configuration not stated), the minimal effective concentration in the test with Candida albicans [1] was 20 µg/mL. The MIC in the test on Trichophyton benhamiae (setting [3]), in the test on Aspergillus fumigatus and in the test with Candida albicans [2] was more than 100 µg/mL throughout.

`O=C1O[C@H](c2ccc(Cl)cc2)[C@@](Cn2cncn2)(c2ccc(Cl)cc2)O1`: the minimal effective concentration in the test on Candida albicans [1] came out at 1.25 µg/mL. The figures for the MIC in the test with Trichophyton benhamiae (setting [3]), in the test on Aspergillus fumigatus and with Candida albicans [2] were 0.8 µg/mL (≈ 2.05 µM), more than 100 µg/mL and 50 µg/mL (≈ 128 µM), respectively.

As to `CCCCCC(O)(Cn1cncn1)C(=O)c1ccc(Cl)cc1` (configuration not stated), in the test with Candida albicans [1], the minimal effective concentration is 0.63 µg/mL. For the same molecule, the figures for the MIC with Trichophyton benhamiae (setting [3]), in the test with Aspergillus fumigatus and with Candida albicans [2] were 0.2 µg/mL (≈ 0.621 µM), more than 100 µg/mL and 100 µg/mL (≈ 311 µM), respectively.

As to `OC(c1ccc(Cl)cc1Cl)C(O)(Cn1cncn1)c1ccc(Cl)cc1` (configuration not stated), the minimal effective concentration in the test with Candida albicans [1] was found to be 0.31 µg/mL. The minimal inhibitory concentration (MIC) with Trichophyton benhamiae (setting [3]) was 0.1 µg/mL (≈ 0.251 µM); with Aspergillus fumigatus it was more than 100 µg/mL; with Candida albicans [2], 100 µg/mL (≈ 251 µM).

Turning to `CCCCC(O)(c1ccccc1)C(O)(Cn1cncn1)c1ccc(Cl)cc1Cl` (configuration not stated), the minimal effective concentration in the test on Candida albicans [1] was 2.5 µg/mL. The values for the MIC with Trichophyton benhamiae (setting [3]), in the test on Aspergillus fumigatus and in the test on Candida albicans [2] were 0.2 µg/mL (≈ 0.476 µM), more than 100 µg/mL and more than 100 µg/mL, respectively.

`O=C(c1ccc(F)cc1)C(O)(Cn1cncn1)c1ccc(F)cc1` (configuration not stated): the minimal effective concentration with Candida albicans [1] came out at 10 µg/mL. The MIC is 0.79 µg/mL (≈ 2.4 µM) with Trichophyton benhamiae (setting [3]), more than 100 µg/mL with Aspergillus fumigatus and 100 µg/mL (≈ 304 µM) in the test with Candida albicans [2].

For the molecule `Fc1ccc([C@H]2OCO[C@]2(Cn2cncn2)c2ccc(Cl)cc2Cl)cc1`, the minimal effective concentration in the test with Candida albicans [1] is 0.31 µg/mL. Also, the values for the MIC with Trichophyton benhamiae (setting [3]), in the test with Aspergillus fumigatus and with Candida albicans [2] were 0.1 µg/mL (≈ 0.254 µM), more than 100 µg/mL and more than 100 µg/mL, respectively.

As to `CC(C)(O)C(O)(Cn1cncn1)c1ccccc1` (configuration not stated), in the test with Candida albicans [1], the minimal effective concentration was more than 20 µg/mL. Further, the MIC in the test with Trichophyton benhamiae (setting [3]) was 6.3 µg/mL (≈ 25.5 µM); with Aspergillus fumigatus, more than 100 µg/mL; in the test with Candida albicans [2] it was more than 100 µg/mL.

Regarding `O=C(c1cccc(Cl)c1)C(O)(Cn1cncn1)c1cccc(Cl)c1` (configuration not stated), the minimal effective concentration in the test on Candida albicans [1] is more than 20 µg/mL. The values for the MIC in the test with Trichophyton benhamiae (setting [3]), in the test with Aspergillus fumigatus and in the test on Candida albicans [2] were 3.13 µg/mL (≈ 8.64 µM), more than 100 µg/mL and more than 100 µg/mL, respectively.

`O=C1O[C@H](c2ccc(F)cc2)[C@@](Cn2cncn2)(c2ccc(F)cc2)O1`: the minimal effective concentration in the test on Candida albicans [1] amounted to 2.5 µg/mL. Besides, the values for the MIC in the test with Trichophyton benhamiae (setting [3]), with Aspergillus fumigatus and in the test with Candida albicans [2] were 3.1 µg/mL (≈ 8.68 µM), more than 100 µg/mL and more than 100 µg/mL, respectively.

In the case of `CC(O)(c1ccc(Cl)cc1Cl)C(O)(Cn1cncn1)c1ccc(Cl)cc1` (configuration not stated), in the test on Candida albicans [1], the minimal effective concentration amounted to 1.25 µg/mL. Besides, the MIC with Trichophyton benhamiae (setting [3]) worked out at 0.1 µg/mL (≈ 0.242 µM); with Aspergillus fumigatus, 50 µg/mL (≈ 121 µM); with Candida albicans [2], 100 µg/mL (≈ 242 µM).

For the molecule `COc1ccc(C(=O)C(O)(Cn2cncn2)c2ccc(OC)cc2)cc1` (configuration not stated), in the test with Candida albicans [1], the minimal effective concentration is more than 20 µg/mL. Moreover, the MIC with Trichophyton benhamiae (setting [3]) is 12.5 µg/mL (≈ 35.4 µM); in the test with Aspergillus fumigatus it was more than 100 µg/mL; in the test with Candida albicans [2] it was more than 100 µg/mL.

Turning to `CCCC(O)(Cn1cncn1)C(=O)c1ccc(Cl)cc1` (configuration not stated), the minimal effective concentration in the test on Candida albicans [1] amounted to 0.31 µg/mL. Also, the values for the MIC in the test with Trichophyton benhamiae (setting [3]), with Aspergillus fumigatus and with Candida albicans [2] were 0.8 µg/mL (≈ 2.72 µM), 50 µg/mL (≈ 170 µM) and more than 100 µg/mL, respectively.

As to `CC(O)(c1ccc(F)cc1)C(O)(Cn1ccnc1)c1ccccc1Cl` (configuration not stated), the minimal effective concentration in the test on Candida albicans [1] was 1.25 µg/mL. Moreover, the values for the minimum inhibitory concentration (MIC) in the test with Trichophyton benhamiae (setting [3]), in the test on Aspergillus fumigatus and in the test with Candida albicans [2] were 0.1 µg/mL (≈ 0.277 µM), 100 µg/mL (≈ 277 µM) and more than 100 µg/mL, respectively.
